Measurements taken from ChEMBL document CHEMBL1671829, “Activation of Neuropeptide FF Receptors by Kisspeptin Receptor Ligands” (ACS Med Chem Lett, 2011).
The source made the active and inactive calls. The calls are words filed in the database; no cut-off is given here.

Tests used:
[1] = target: T1, Neuropeptide FF receptor 1 (Homo sapiens, UniProt Q9GZQ6); assay: Displacement of (D-[125I]Tyr1, MePhe3)-NPFF from NPFFR1 after 2 hrs
How it was run: (§1)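 Dose–response inhibition of (d-[125I]Tyr1, MePhe3)-NPFF binding to NPFFR1 or NPFFR2. IC50 is the concentration giving 50% inhibition of radioligand binding, taken from dose–response curves built from triplicate data points.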

[2] = target: T2, Neuropeptide FF receptor 2 (Homo sapiens, UniProt Q9Y5X5); assay: Displacement of (D-[125I]Tyr1, MePhe3)-NPFF from NPFFR2 after 2 hrs; how it was run: as §1
KiSS-1 receptor [3] = target: T3, KiSS-1 receptor (Homo sapiens, UniProt Q969F8); assay: Displacement of [125I]kisspeptin-15 from GPR54
[4] = target: T1, Neuropeptide FF receptor 1; assay: Agonist activity at NPFFR1 expressed in HEK293T cells co-expressing Gqi5 assessed as increase of intracellular calcium mobilization at 0.24 uM after 1 hr; assay type: functional, cell-based; conditions: HEK-293T
Rattus norvegicus [5] = assay: Increase of luteinizing hormone level in Wistar-imamichi rat plasma at 0.25 nmol, administered intracerebroventricularly in preoptic area after 3 hrs measured every 6 mins by double-antibody radioimmunoassay; assay type: functional, organism-based
How it was run: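 Male rats given 0.25 nmol peptide into the preoptic area. Blood sampled every 6 min over 3 h; plasma LH expressed as area under the curve. Mean ± SEM of five or more experiments.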

Rattus norvegicus [6] = organism: Rattus norvegicus; assay: Increase of GnRH release in Wistar-imamichi rat median eminence at 0.1 uM after 30 mins by double-antibody radioimmunoassay; assay type: functional
How it was run: (§2)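 Rat median eminence incubated in vitro with peptide. Released GnRH quantified by double-antibody radioimmunoassay with [125I]-labeled GnRH; mean ± SEM of triplicate or more experiments.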

[7] = target: T2, Neuropeptide FF receptor 2; assay: Agonist activity at NPFFR2 expressed in CHO cells assessed as inhibition of forskolin-induced cAMP accumulation at up to 100 uM after 30 mins
[8] = target: T1, Neuropeptide FF receptor 1; assay: Agonist activity at NPFFR1 expressed in CHO cells assessed as inhibition of forskolin-induced cAMP accumulation at up to 100 uM after 30 mins
[9] = target: T4, Galanin receptor type 1 (Homo sapiens) (UniProt P47211); assay: Displacement of [125I]-Tyr9-galanin from GalR1 at 10 uM after 1 hr
T4 sequence (whole entry): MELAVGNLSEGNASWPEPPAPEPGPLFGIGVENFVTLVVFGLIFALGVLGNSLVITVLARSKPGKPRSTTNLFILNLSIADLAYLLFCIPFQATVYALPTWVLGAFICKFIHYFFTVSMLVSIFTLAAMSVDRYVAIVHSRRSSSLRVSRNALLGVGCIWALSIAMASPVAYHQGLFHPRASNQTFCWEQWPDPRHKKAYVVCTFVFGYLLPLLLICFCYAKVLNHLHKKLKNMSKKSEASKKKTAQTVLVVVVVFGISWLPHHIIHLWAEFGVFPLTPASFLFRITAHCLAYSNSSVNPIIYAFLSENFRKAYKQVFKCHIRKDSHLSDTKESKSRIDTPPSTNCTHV
How it was run: (§3)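 Single-point radioligand binding inhibition on receptor membrane preparations, test peptide at 10 μM. Radioligands are [125I]Tyr9-galanin for GALR1–3, [125I]-prolactin-releasing peptide-20 for PrRPR, and (d-[125I]Tyr1, MePhe3)-NPFF for NPFFR1 and NPFFR2. Read-out is % inhibition of specific binding, mean of duplicate analyses.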

[10] = target: T5, Galanin receptor type 2 (Homo sapiens) (UniProt O43603); assay: Displacement of [125I]-Tyr9-galanin from GalR2 at 10 uM after 1 hr; how it was run: as §3
T5 sequence (whole entry): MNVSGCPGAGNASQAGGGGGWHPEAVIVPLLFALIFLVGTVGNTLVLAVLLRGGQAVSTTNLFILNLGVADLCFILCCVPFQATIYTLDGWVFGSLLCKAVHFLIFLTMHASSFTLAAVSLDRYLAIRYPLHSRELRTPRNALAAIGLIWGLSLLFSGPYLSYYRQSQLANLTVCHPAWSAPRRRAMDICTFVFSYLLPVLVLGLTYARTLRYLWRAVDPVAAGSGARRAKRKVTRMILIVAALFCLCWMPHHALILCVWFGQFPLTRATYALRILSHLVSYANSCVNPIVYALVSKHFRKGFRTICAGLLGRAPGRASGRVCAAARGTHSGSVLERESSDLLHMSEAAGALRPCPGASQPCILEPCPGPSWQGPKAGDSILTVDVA

[11] = target: T6, Galanin receptor type 3 (Homo sapiens) (UniProt O60755); assay: Displacement of [125I]-Tyr9-galanin from GalR3 at 10 uM after 1 hr; how it was run: as §3
T6 sequence (whole entry): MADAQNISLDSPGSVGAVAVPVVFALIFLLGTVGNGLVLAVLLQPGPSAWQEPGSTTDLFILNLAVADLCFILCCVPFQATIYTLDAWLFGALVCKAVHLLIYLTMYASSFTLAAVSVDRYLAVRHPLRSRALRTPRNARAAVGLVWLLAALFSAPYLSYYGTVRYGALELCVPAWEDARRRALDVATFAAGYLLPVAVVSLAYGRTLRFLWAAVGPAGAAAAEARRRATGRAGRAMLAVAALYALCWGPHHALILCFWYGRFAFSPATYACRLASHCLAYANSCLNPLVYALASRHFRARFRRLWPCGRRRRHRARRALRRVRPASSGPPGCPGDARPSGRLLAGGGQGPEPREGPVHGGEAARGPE

[12] = target: T7, Prolactin-releasing peptide receptor (Homo sapiens) (UniProt P49683); assay: Displacement of [125I]-prolactin releasing peptide-20 from PrRPR at 10 uM after 30 mins; how it was run: as §3
T7 sequence (whole entry): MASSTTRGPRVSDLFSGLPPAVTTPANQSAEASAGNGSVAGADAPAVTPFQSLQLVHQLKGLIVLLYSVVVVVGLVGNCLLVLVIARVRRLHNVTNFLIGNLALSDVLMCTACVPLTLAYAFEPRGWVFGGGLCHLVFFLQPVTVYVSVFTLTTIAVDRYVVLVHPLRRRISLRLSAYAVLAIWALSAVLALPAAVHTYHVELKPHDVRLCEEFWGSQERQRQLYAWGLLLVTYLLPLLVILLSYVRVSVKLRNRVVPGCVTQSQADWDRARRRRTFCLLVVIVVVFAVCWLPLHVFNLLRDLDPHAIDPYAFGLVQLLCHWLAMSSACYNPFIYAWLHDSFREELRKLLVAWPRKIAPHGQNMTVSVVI

[13] = target: T1, Neuropeptide FF receptor 1; assay: Displacement of (D-[125I]Tyr1, MePhe3)-NPFF from NPFFR1 at 10 uM after 2 hrs; how it was run: as §3
[14] = target: T2, Neuropeptide FF receptor 2; assay: Displacement of (D-[125I]Tyr1, MePhe3)-NPFF from NPFFR2 at 10 uM after 2 hrs; how it was run: as §3
[15] = target: T1, Neuropeptide FF receptor 1; assay: Agonist activity at NPFFR1 expressed in HEK293T cells co-expressing Gqi5 assessed as increase of intracellular calcium mobilization after 1 hr; assay type: functional, cell-based; conditions: HEK-293T
[16] = target: T2, Neuropeptide FF receptor 2; assay: Agonist activity at NPFFR2 expressed in HEK293T cells co-expressing Gqi5 assessed as increase of intracellular calcium mobilization after 1 hr; assay type: functional, cell-based; conditions: HEK-293T
Rattus norvegicus [17] = organism: Rattus norvegicus; assay: Increase of GnRH release in Wistar-imamichi rat median eminence at 1 uM after 30 mins by double-antibody radioimmunoassay; assay type: functional; how it was run: as §2
KiSS-1 receptor [18] = target: T3, KiSS-1 receptor; assay: Agonist activity at GPR54 expressed in CHO cells assessed as increase of intracellular calcium mobilization at 10 uM after 1 hr; assay type: functional, cell-based

T3 sequence (Q969F8 whole entry): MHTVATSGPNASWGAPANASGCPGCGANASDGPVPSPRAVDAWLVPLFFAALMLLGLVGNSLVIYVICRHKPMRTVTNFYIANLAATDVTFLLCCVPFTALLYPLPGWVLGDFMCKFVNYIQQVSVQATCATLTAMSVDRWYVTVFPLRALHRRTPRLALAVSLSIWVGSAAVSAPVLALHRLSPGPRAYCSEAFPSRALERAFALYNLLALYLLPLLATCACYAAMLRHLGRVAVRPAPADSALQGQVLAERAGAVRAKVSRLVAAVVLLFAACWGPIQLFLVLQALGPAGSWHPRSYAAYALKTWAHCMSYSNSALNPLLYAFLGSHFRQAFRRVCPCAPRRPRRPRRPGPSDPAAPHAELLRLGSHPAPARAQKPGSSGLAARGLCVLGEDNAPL
T1 sequence (Q9GZQ6 whole entry): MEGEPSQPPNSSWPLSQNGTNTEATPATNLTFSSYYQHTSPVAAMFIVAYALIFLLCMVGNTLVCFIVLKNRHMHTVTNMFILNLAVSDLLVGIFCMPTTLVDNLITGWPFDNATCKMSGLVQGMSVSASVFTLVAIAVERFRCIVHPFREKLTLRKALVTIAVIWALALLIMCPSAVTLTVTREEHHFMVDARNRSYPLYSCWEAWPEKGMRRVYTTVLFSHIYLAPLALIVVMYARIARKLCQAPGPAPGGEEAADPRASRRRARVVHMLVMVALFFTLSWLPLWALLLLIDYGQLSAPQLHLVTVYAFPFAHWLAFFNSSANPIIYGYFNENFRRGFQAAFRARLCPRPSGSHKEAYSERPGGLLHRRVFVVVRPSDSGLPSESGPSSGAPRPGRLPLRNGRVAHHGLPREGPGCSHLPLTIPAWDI
T2 sequence (Q9Y5X5 whole entry): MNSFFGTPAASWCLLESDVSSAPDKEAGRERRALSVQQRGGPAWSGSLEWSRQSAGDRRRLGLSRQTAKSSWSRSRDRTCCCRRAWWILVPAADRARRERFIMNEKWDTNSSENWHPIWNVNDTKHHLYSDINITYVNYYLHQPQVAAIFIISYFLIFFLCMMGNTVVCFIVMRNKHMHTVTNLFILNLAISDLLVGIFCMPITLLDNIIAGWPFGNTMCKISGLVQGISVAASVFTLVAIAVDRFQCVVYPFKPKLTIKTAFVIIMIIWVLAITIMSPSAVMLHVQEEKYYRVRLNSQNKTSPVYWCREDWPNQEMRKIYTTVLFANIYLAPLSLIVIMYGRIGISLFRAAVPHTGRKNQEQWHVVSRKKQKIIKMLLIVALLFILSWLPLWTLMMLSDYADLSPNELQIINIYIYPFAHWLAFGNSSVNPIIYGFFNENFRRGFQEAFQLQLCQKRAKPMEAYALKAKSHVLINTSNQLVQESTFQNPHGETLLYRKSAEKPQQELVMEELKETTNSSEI

IC50 [1] [nM]	IC50 [2] [nM]	IC50 (KiSS-1 receptor [3]) [µM]	Activity [4] [%]	inhibition [7]	inhibition [8]	Molecule	Activity (Rattus norvegicus [5])	also measured
160	1800					CC(C)C[C@H](NC(=O)CNC(=O)[C@H](Cc1ccccc1)NC(=O)c1ccc(F)cc1)C(=O)N[C@@H](CCCN=C(N)N)C(=O)N[C@@H](Cc1c[nH]c2ccccc12)C(N)=O		
1.9	0.79	> 30				H-SLAAPQRF-OH		
4.7	76		86	Active	Active	CC(C)C[C@H](NC(=O)CNC(=O)[C@H](Cc1ccccc1)NC(=O)[C@H](CO)NC(=O)[C@H](CC(N)=O)NC(=O)[C@H](Cc1c[nH]c2ccccc12)NC(=O)[C@H](CC(N)=O)NC(=O)[C@@H](N)Cc1ccc(O)cc1)C(=O)N[C@@H](CCCNC(=N)N)C(=O)N[C@@H](Cc1ccccc1)C(N)=O [KISSPEPTIN-10]	Active	Activity (Rattus norvegicus [6]): Active
			49	Active	Active	CC(C)C[C@H](NC(=O)CNC(=O)[C@H](Cc1ccccc1)NC(=O)c1ccc(F)cc1)C(=O)N[C@@H](CCCNC(=N)N)C(=O)N[C@@H](Cc1c[nH]c2ccccc12)C(N)=O	Active	Activity [9]: inactive; Activity [10]: inactive; Activity [11]: inactive; Activity [12]: 21.1%; Activity [13]: 99.4%; Activity [14]: 90.7%; Activity [15]: Dose-dependent effect; Activity [16]: Dose-dependent effect; Activity (Rattus norvegicus [17]): Active
			52	Active	Active	CC(C)C[C@H](/C=C/CNC(=O)[C@H](Cc1ccccc1)NC(=O)c1ccc(F)cc1)C(=O)N[C@@H](CCCNC(=N)N)C(=O)N[C@@H](Cc1c[nH]c2ccccc12)C(N)=O	Active	Activity [9]: inactive; Activity [10]: inactive; Activity [11]: inactive; Activity [12]: 16.1%; Activity [13]: 88.3%; Activity [14]: 95.7%; Activity [15]: Dose-dependent effect; Activity [16]: Dose-dependent effect; Activity (Rattus norvegicus [17]): Active
		16				CN(C)c1cccc2c(S(=O)(=O)N3CCC[C@H]3C(=O)N[C@@H](CCC(N)=O)C(=O)N[C@@H](CCCNC(=N)N)C(=O)N[C@@H](Cc3ccccc3)C(N)=O)cccc12		Activity (KiSS-1 receptor [18]): inactive
		0.83				NC(=O)[C@H](Cc1ccccc1)NC(=O)[C@H](CCCN=C(N)N)NC(=O)C12CC3CC(CC(C3)C1)C2		
						N=C(N)NCCC[C@H](NC(=O)C12CC3CC(CC(C3)C1)C2)C(=O)N[C@@H](Cc1ccccc1)C(N)=O		Activity (KiSS-1 receptor [18]): inactive
640	2400					CC(C)C[C@H](/C=C/CNC(=O)[C@H](Cc1ccccc1)NC(=O)c1ccc(F)cc1)C(=O)N[C@@H](CCCN=C(N)N)C(=O)N[C@@H](Cc1c[nH]c2ccccc12)C(N)=O		
